Results from ChEMBL document CHEMBL4014329, “Selective Inhibition of Escherichia coli RNA and DNA Topoisomerase I by Hoechst 33258 Derived Mono- and Bisbenzimidazoles” (J Med Chem, 2017).
In brackets after ≈: the same amount, converted by molar mass. Activity calls are given as the source filed them. The rule behind the calls is not given here.

What was measured:
Escherichia coli [1] = assay: Antibacterial activity against Escherichia coli ATCC 25922 after 24 hrs by microbroth dilution method; format: functional; conditions: ATCC 25922, 24 h
How it was run: (§1)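 Microbroth dilution per CLSI guidelines. Organisms grown in Mueller−Hinton broth at 37 °C with shaking to log phase, pelleted, resuspended in 0.85% saline to OD625 0.1. Final inoculum 5 × 10^5 CFU/mL; triplicate; 24 h at 37 °C. OD625 read; MIC = lowest concentration completely inhibiting growth versus untreated controls.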

Enterococcus faecium = assay: Antibacterial activity against Enterococcus faecium BM4105RF after 24 hrs by microbroth dilution method; format: functional
How it was run: (§2)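 Mueller-Hinton broth cultures grown at 37 °C with shaking to log phase, pelleted, resuspended in 0.85% saline to OD625 0.1. Broth microdilution per CLSI guidelines, final inoculum 5 × 10^5 CFU/mL, in triplicate, 24 h at 37 °C. Growth read as OD625. MIC is the lowest concentration giving complete growth inhibition versus untreated controls.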

Citrobacter freundii = assay: Antibacterial activity against Citrobacter freundii 4747CFAA after 24 hrs by microbroth dilution method; format: functional; how it was run: as §1
Enterobacter cloacae = assay: Antibacterial activity against Enterobacter cloacae ATCC 13047 after 24 hrs by microbroth dilution method; format: functional; conditions: ATCC 13047, 24 h; how it was run: as §1
Staphylococcus aureus [2] = assay: Antibacterial activity against Staphylococcus aureus ATCC 29213 after 24 hrs by microbroth dilution method; format: functional; conditions: ATCC 29213, 24 h; how it was run: as §1
Staphylococcus aureus [3] = assay: Antibacterial activity against methicillin-resistant Staphylococcus aureus 33591 after 24 hrs by microbroth dilution method; format: functional; conditions: Staphylococcus aureus, 33591, 24 h; how it was run: as §2
Staphylococcus aureus [4] = assay: Antibacterial activity against Staphylococcus aureus ATCC 33591 after 24 hrs by microbroth dilution method; format: functional; conditions: ATCC 33591, 24 h; how it was run: as §1
[5] = system: Staphylococcus epidermidis; assay: Antibacterial activity against Staphylococcus epidermidis ATCC 12384 after 24 hrs by microbroth dilution method; format: functional; conditions: ATCC 12384, 24 h; how it was run: as §1
Pseudomonas aeruginosa = assay: Antibacterial activity against Pseudomonas aeruginosa ATCC 27853 after 24 hrs by microbroth dilution method; format: functional; conditions: ATCC 27853, 24 h; how it was run: as §1
Acinetobacter baumannii = assay: Antibacterial activity against Acinetobacter baumannii ATCC 19606 after 24 hrs by microbroth dilution method; format: functional; conditions: ATCC 19606 = CIP 70.34 = JCM 6841, 24 h; how it was run: as §1
Shigella flexneri = assay: Antibacterial activity against Shigella flexneri 2457NR517 after 24 hrs by microbroth dilution method; format: functional; conditions: 2457NR517, 24 h; how it was run: as §2
[6] = Binding affinity to dA60.dT60 B-DNA duplex (unknown origin) assessed as induction of biphasic transition at <5 uM by UV-vis spectrophotometric analysis
Enterococcus faecalis = assay: Antibacterial activity against Enterococcus faecalis ATCC 29212 after 24 hrs by microbroth dilution method; format: functional; conditions: ATCC 29212, 24 h; how it was run: as §1
Klebsiella pneumoniae = assay: Antibacterial activity against Klebsiella pneumoniae NR15410 after 24 hrs by microbroth dilution method; format: functional; conditions: NR15410, 24 h; how it was run: as §1
Staphylococcus aureus [7] = assay: Antibacterial activity against methicillin-resistant Staphylococcus aureus A960649 after 24 hrs by microbroth dilution method; format: functional; conditions: A960649, 24 h; how it was run: as §2
Escherichia coli [8] = assay: Antibacterial activity against Escherichia coli K-12 after 24 hrs by microbroth dilution method; format: functional; conditions: K-12, 24 h; how it was run: as §1
[9] = Binding affinity to dA60.dT60 B-DNA duplex (unknown origin) assessed as change in melting temperature at 10 uM by UV-vis spectrophotometric analysis
How it was run: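 UV melting of dA60·dT60 at 1 μM/duplex with compound at 10 μM. Buffer 10 mM sodium cacodylate, 0.1 mM EDTA, 100 mM NaCl, pH 7.0; duplex pre-annealed from 95 °C. Compound stocks in DMSO diluted into buffer. Heating at 0.2 °C/min, monitored at 260 nm, points every 1.0 °C; Tm taken from derivatives.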

DU-145 = assay: Cytotoxicity against human DU145 cells after 48 hrs by SRB assay; format: cell-based; conditions: Homo sapiens, DU-145, 48 h
How it was run: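 Cells cultured per ATCC protocols, seeded and grown 24 h (37 °C, 5% CO2), then treated in triplicate at final 20, 10, 5, 2.5, 1.25, 0.625 and 0.0625 μM for 48 h. Fixed with cold TCA (16% final, 4 °C, 1 h), stained with SRB in 1% acetic acid, dye solubilized in 10 mM Tris base, A560 read. IC50 derived; study in duplicate.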

| Compound | MIC (Escherichia coli [1]) | MIC (Enterococcus faecium) | MIC (Citrobacter freundii) | MIC (Enterobacter cloacae) | MIC (Staphylococcus aureus [2]) | MIC (Staphylococcus aureus [3]) | MIC (Staphylococcus aureus [4]) | MIC [5] | MIC (Pseudomonas aeruginosa) | MIC (Acinetobacter baumannii) | MIC (Shigella flexneri) | Activity [6] | MIC (Enterococcus faecalis) | MIC (Klebsiella pneumoniae) | MIC (Staphylococcus aureus [7]) | MIC (Escherichia coli [8]) | ΔTm [9] | IC50 (DU-145) |
| --- | --- | --- | --- | --- | --- | --- | --- | --- | --- | --- | --- | --- | --- | --- | --- | --- | --- | --- |
| Oc1ccc(-c2nc3ccccc3[nH]2)cc1 | 16 µg/mL (≈ 76.1 µM) | > 32 µg/mL | > 32 µg/mL | > 32 µg/mL | 16 to 32 µg/mL (≈ 76.1 to 152 µM) | > 32 µg/mL | 16 to 32 µg/mL (≈ 76.1 to 152 µM) | > 32 µg/mL | 16 µg/mL (≈ 76.1 µM) | 16 to 32 µg/mL (≈ 76.1 to 152 µM) | > 32 µg/mL | Active | 16 µg/mL (≈ 76.1 µM) | > 32 µg/mL | > 32 µg/mL | 16 µg/mL (≈ 76.1 µM) | 0 °C |  |
| C#Cc1ccc(-c2cn(CCOc3ccc(-c4nc5ccc(N6CCN(C)CC6)cc5[nH]4)cc3)nn2)cc1 | 16 µg/mL (≈ 31.8 µM) | > 32 µg/mL | > 32 µg/mL | > 32 µg/mL | 16 to 32 µg/mL (≈ 31.8 to 63.5 µM) | > 32 µg/mL | 16 µg/mL (≈ 31.8 µM) | > 32 µg/mL | 16 µg/mL (≈ 31.8 µM) | > 32 µg/mL | > 32 µg/mL | Active | 16 to 32 µg/mL (≈ 31.8 to 63.5 µM) | > 32 µg/mL | > 32 µg/mL | 16 µg/mL (≈ 31.8 µM) | 1.9 °C |  |
| CN1CCN(c2ccc3nc(-c4ccc(OCCCN)cc4)[nH]c3c2)CC1 | > 32 µg/mL | > 32 µg/mL | > 32 µg/mL | > 32 µg/mL | > 32 µg/mL | > 32 µg/mL | > 32 µg/mL | > 32 µg/mL | > 32 µg/mL | > 32 µg/mL | > 32 µg/mL | Active | > 32 µg/mL | > 32 µg/mL | > 32 µg/mL | > 32 µg/mL | 3.3 °C |  |
| C#CCOc1ccc(-c2nc3ccc(N4CCN(C)CC4)cc3[nH]2)cc1 | 16 µg/mL (≈ 46.2 µM) | > 32 µg/mL | > 32 µg/mL | > 32 µg/mL | ≥ 32 µg/mL | > 32 µg/mL | 16 to 32 µg/mL (≈ 46.2 to 92.4 µM) | > 32 µg/mL | 16 µg/mL (≈ 46.2 µM) | > 32 µg/mL | > 32 µg/mL | Active | 16 to 32 µg/mL (≈ 46.2 to 92.4 µM) | > 32 µg/mL | > 32 µg/mL | 16 µg/mL (≈ 46.2 µM) | 2.6 °C |  |
| CCOc1ccc(-c2nc3ccc(N4CCN(C)CC4)cc3[nH]2)cc1 | 16 µg/mL (≈ 47.6 µM) | > 32 µg/mL | > 32 µg/mL | > 32 µg/mL | 16 to 32 µg/mL (≈ 47.6 to 95.1 µM) | > 32 µg/mL | 16 to 32 µg/mL (≈ 47.6 to 95.1 µM) | > 32 µg/mL | 16 µg/mL (≈ 47.6 µM) | > 32 µg/mL | > 32 µg/mL | Active | 16 µg/mL (≈ 47.6 µM) | > 32 µg/mL | > 32 µg/mL | 16 µg/mL (≈ 47.6 µM) | 1.7 °C |  |
| CN1CCN(c2ccc3nc(-c4ccc5nc(-c6ccc(O)cc6)[nH]c5c4)[nH]c3c2)CC1.Cl.Cl.Cl | 8 to 16 µg/mL |  |  |  | > 32 µg/mL |  | 16 to 32 µg/mL |  | 8 µg/mL |  |  |  | 16 to 32 µg/mL |  |  | 8 µg/mL |  | > 10 µM |
| CN1CCN(c2ccc3nc(-c4ccc(OCCCNC(=O)OC(C)(C)C)cc4)[nH]c3c2)CC1 | 16 µg/mL (≈ 34.4 µM) | > 32 µg/mL | > 32 µg/mL | > 32 µg/mL | 16 to 32 µg/mL (≈ 34.4 to 68.7 µM) | > 32 µg/mL | 16 to 32 µg/mL (≈ 34.4 to 68.7 µM) | > 32 µg/mL | 16 µg/mL (≈ 34.4 µM) | > 32 µg/mL | > 32 µg/mL | Active | 16 to 32 µg/mL (≈ 34.4 to 68.7 µM) | > 32 µg/mL | > 32 µg/mL | 16 µg/mL (≈ 34.4 µM) | 1 °C |  |
| CN1CCN(c2ccc3nc(-c4ccc(OCCN=[N+]=[N-])cc4)[nH]c3c2)CC1 | 16 µg/mL (≈ 42.4 µM) | > 32 µg/mL | > 32 µg/mL | > 32 µg/mL | ≥ 32 µg/mL | > 32 µg/mL | 16 to 32 µg/mL (≈ 42.4 to 84.8 µM) | > 32 µg/mL | 16 µg/mL (≈ 42.4 µM) | > 32 µg/mL | > 32 µg/mL | Active | 16 to 32 µg/mL (≈ 42.4 to 84.8 µM) | > 32 µg/mL | > 32 µg/mL | 16 µg/mL (≈ 42.4 µM) | 1.9 °C |  |
